Data published in ChEMBL document CHEMBL1148843, “High-throughput screening affords novel and selective trypanothione reductase inhibitors with anti-trypanosomal activity” (Bioorg Med Chem Lett, 2007).

Experiments:
[1] = Selectivity for TR over human GR
Trypanosoma brucei = assay: Antiproliferative activity against Trypanosoma brucei; assay type: functional, organism-based
Method in brief: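 Bloodstream T. b. brucei S427 seeded at 10^3 cells/ml in HMI9 medium, 0.5% DMSO, inhibitor 50 to 0.2 μM serially diluted from 10 mM DMSO stocks. Incubated 72 h, 37 °C, 5% CO2, humidified. Then 45 μM resazurin added, further 4 h, resorufin fluorescence read (ex 528, em 590 nm). Triplicates, three separate occasions; weighted means ± SEM.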

[2] = biological target: T1, Glutathione reductase, mitochondrial (Homo sapiens, UniProt P00390); assay: Inhibition of human GR
T1 sequence (P00390 whole entry): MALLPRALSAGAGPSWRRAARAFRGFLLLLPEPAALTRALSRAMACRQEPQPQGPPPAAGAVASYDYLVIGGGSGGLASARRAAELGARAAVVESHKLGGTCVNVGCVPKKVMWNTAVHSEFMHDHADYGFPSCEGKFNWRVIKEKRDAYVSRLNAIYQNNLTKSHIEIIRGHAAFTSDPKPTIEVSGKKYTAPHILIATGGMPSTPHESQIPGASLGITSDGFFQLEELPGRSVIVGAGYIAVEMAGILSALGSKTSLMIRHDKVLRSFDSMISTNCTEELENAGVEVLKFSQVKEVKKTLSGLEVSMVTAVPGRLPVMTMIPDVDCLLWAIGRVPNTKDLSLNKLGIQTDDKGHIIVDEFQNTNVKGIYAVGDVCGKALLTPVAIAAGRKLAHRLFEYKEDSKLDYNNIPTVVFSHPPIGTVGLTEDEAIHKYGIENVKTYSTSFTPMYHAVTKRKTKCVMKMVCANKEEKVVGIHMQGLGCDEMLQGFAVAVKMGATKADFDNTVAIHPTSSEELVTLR

Trypanothione reductase = Trypanothione reductase (Trypanosoma brucei brucei, UniProt P39051); assay: Inhibition of TR by DTNB-coupled assay
Chain of Trypanothione reductase (P39051 whole entry): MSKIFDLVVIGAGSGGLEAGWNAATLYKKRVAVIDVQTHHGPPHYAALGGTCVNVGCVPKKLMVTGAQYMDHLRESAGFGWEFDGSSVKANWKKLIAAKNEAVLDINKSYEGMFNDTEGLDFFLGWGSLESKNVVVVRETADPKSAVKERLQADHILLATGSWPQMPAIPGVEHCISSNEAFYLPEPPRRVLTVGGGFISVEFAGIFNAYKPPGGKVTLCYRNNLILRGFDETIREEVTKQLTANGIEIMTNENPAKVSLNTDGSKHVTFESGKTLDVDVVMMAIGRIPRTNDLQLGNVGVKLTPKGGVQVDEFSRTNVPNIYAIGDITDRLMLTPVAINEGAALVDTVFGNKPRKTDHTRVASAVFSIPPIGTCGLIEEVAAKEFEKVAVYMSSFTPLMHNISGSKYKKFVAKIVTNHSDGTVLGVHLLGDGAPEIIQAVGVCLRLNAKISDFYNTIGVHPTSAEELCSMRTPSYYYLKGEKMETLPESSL
Method in brief: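 Trypanothione reductase in 40 mM potassium HEPES pH 7.4, 1 mM EDTA with 4.22 µM trypanothione disulfide, 70.3 µM DTNB, 2.81 mU/mL TR. Compounds added from DMSO stocks, tested over 1.91 ng/mL to 31.2 µg/mL. NADPH added to start the reaction, 135 µM in the added solution. Plates incubated 60 min at 30°C, absorbance read at 405 nm. IC50 values determined.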

| Compound | Ratio IC50 [1] | EC50 (Trypanosoma brucei) [µM] | IC50 [2] [µM] | IC50 (Trypanothione reductase) [µM] | IC50 (Trypanosoma brucei) [µM] |
| --- | --- | --- | --- | --- | --- |
| CC(C)c1cc(CN(C)C)cc(C(C)C)c1O | 6.7 | > 50 | 79.3 | 11.8 |  |
| CN(C)CCC(=O)c1cccc([N+](=O)[O-])c1 | 59 | 0.68 | 20.3 | 0.34 |  |
| CCCCOC(=O)c1ccc(NCCC(=O)c2cccc([N+](=O)[O-])c2)cc1 |  | 0.96 | > 135 | 2.4 |  |
| O=C(CCNc1ccccc1)c1cccc([N+](=O)[O-])c1 | 35 | 1.01 | 58 | 1.7 |  |
| O=C(CCNc1cccc(F)c1)c1cccc([N+](=O)[O-])c1 |  | 0.82 | > 173 | 3.3 |  |
| CN(C)CCC(=O)c1ccc(S(C)(=O)=O)cc1 | 7 | 0.55 | 20.4 | 2.9 |  |
| CCc1ccc(NCCC(=O)c2ccc(Cl)c(Cl)c2)cc1 |  | 1.65 | > 157 | 107 |  |
| CC(C)(C)c1cc(CN2CCCCCC2)cc(C(C)(C)C)c1O |  | 3.3 | > 155 | 38.8 |  |
| N=C(N)c1ccc(OCCCCCOc2ccc(C(=N)N)cc2)cc1 [PENTAMIDINE] |  |  |  |  | 0.0046 |
| CC(C)(C)c1cc(CNCCO)cc(C(C)(C)C)c1O | 13 | 3.01 | 24.9 | 2 |  |
| CS(=O)(=O)c1ccc(C(=O)CCN2CCCCC2)cc1 | 13 | 0.95 | 105 | 7.8 |  |
| O=C(CCN1CCOCC1)c1ccc(Cl)cc1 |  | 0.98 | > 212 | 148 |  |
| CN(C)CCC(=O)c1ccc(Cl)c(Cl)c1 | 20 | 1 | 64.8 | 3.3 |  |
| Cc1cccc(NCCC(=O)c2cccc([N+](=O)[O-])c2)c1C | 58 | 0.15 | 86.3 | 1.5 |  |
